Consider 97 compounds from ChEMBL document CHEMBL4513216, “Probing the Open Global Health Chemical Diversity Library for Multistage-Active Starting Points for Next-Generation Antimalarials” (ACS Infect Dis, 2020).

Molecules are shown by their SMILES.

The data set is described as follows: Toxicity liver stage against HepG2, at 10uM. In kind it is cell-based. On the set-up: test concentration 10 uM, cell line HepG2-A16-CD81EGFP. The note with it: human, HepG2-A16-CD81EGFP cells; read-out: INHIBITION
In outline:
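Uninfected HepG2-A16-CD81EGFP cells, 3 × 10^3 per well, 1536-well, plated on prespotted compound at 10 μM final, parasite-free screening media added to match infected plates; puromycin 10 μM positive, DMSO 0.5% negative; run in parallel with 48 h PbLuc assay at 37 °C, 5% CO2; viability by CellTiter-Glo luminescence, normalized to controls.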
On to `Cc1noc(O)c1Cc1ccc2ccccc2c1`, for which the cytotoxicity at 10 µM was -8.94%. In the case of `CCN1C(=O)COC[C@@H]1[C@H](O)c1ccc(NC(=O)COC)cc1`, the cytotoxicity at 10 µM was determined as 1.73%.

Turning to `FC(F)(F)Oc1ccc(-c2c[nH]c([C@@H]3COCCN3)n2)cc1`, the cytotoxicity at 10 µM is -8.64%.

Consider `COc1ccc(S(=O)(=O)N2CCOC[C@H](Oc3cnccn3)C2)cc1`, for which the cytotoxicity at 10 µM turned out to be 10.4%. Under `COc1ccc(C(=O)Nc2cccc(C(N)=O)c2)c(OC)n1` stands -9.2%; under `COc1ccccc1NC(=O)Cn1c(=O)nc(N)c2cc(C)sc21`, 3.45%; under `COc1cccc2c1ccn2CC(=O)Nc1nc[nH]n1`, -0.297%. With `O=C(NCC1(CO)CC1)c1ccccc1Br`, the cytotoxicity at 10 µM was -0.734%. For `O=C(Cc1cccs1)NCC1COCc2c(-c3ccoc3)nnn2C1` (configuration not stated) the value was 19%. On to `COc1ncccc1CN1CC[C@H]2O[C@@H](c3nnc(C)o3)CC[C@H]21`, for which the cytotoxicity at 10 µM stood at 9.6%.

Take `O=C(NCC1CC1)c1cc2c(s1)CCN2C(=O)c1cccnc1`: the cytotoxicity at 10 µM is 8.07%. As for `O=C(c1cocn1)N1CCC[C@]2(C[C@@H](Oc3ncccc3F)CO2)C1`, the cytotoxicity at 10 µM came out at 6.21%. For `O=C(c1ccnnc1)N1CCC2(CCN(c3ccsc3)C2=O)C1` (configuration not stated) the value was -139%; for `Cn1nc(C#N)c2c1CN(C(=O)c1ccnnc1)CCC2`, -147%. Under `O=c1ccc(-c2cccs2)nn1CN1CCN(c2ccccn2)CC1` stands -0.383%; under `Nc1ncccc1C(=O)NCc1ccc(Br)cc1`, 35.7%. Consider `Cc1nnsc1C(=O)NCCNS(=O)(=O)c1cccs1`, for which the cytotoxicity at 10 µM came out at 4.29%. For `O=C(NCCc1ccccn1)c1[nH]nc2c1CCCC2` the value was 8.41%; for `Cc1ccc(-c2nc(C3CCN(C(=O)c4ccn(C)n4)CC3)no2)cn1`, -2.81%; for `COc1cc(CCC(=O)N2CCC(c3cc4ncccc4[nH]3)CC2)on1`, 3.78%. For `c1nc2c(c(N3CCOC(Cn4cncn4)C3)n1)CCC2` (configuration not stated), the cytotoxicity at 10 µM was determined as 14.5%. For `CCc1ccc(C(=O)N(c2cccnc2)C(C)C)cc1S(C)(=O)=O` the value was 2.62%; for `COc1ccccc1C(C)NC(=O)N1CCN(Cc2ccc(Br)s2)CC1` (configuration not stated), 10.5%. For `CCOc1ccccc1NC(=O)NCc1ccoc1` the value was -0.335%. `Cc1ccc(S(=O)(=O)Cc2nnc(C)n2C)cc1`: the cytotoxicity at 10 µM was -2.92%. Under `O=C(NCCCn1ccccc1=O)c1cnc(-c2ccsc2)s1` stands 0.956%; under `CCc1ccsc1C(=O)NC(Cc1ccccc1)C(N)=O` (configuration not stated), 9.01%. Under `Cc1cnn(CCC(=O)NCc2ccc(N(C)C)c(C)c2)c1` stands -3.03%; under `Cc1cnn(C2CN(CCOc3ccc(C#N)cc3)C2)c1`, 1.77%; under `COc1ccc(CN(C(=O)C(C)C)c2cnn(C)c2)c(OC)c1`, 3.2%. `Cc1cc(C(=O)NC2(C#N)CCCC2)c(C)n1-c1cccnc1`: the cytotoxicity at 10 µM was -3.15%.

`Nc1cc(CCCNC(=O)NC2CCCC2)nn1-c1ccccc1`: the cytotoxicity at 10 µM is -18.9%. In the case of `CN(CC(=O)NC1CC1)S(=O)(=O)c1ccc(F)cc1Cl`, the cytotoxicity at 10 µM was -8.06%. Regarding `O=C(NCc1ccc(OCC2CC2)nc1)Nc1c(F)cccc1F`, the cytotoxicity at 10 µM turned out to be 9.47%. `CNC(=O)C(NC(=O)c1ccn(C)c(=O)c1)c1ccccc1` (configuration not stated): the cytotoxicity at 10 µM stood at 4.73%. Under `CCC(NC(=O)c1cccc2cc[nH]c12)C(=O)N1CCOCC1` (configuration not stated) stands -13%. For `CC(C)c1cccc(-n2cc(O)c(C(=O)NCCC(=O)N(C)C)n2)c1` the value was -2.53%; for `Cc1nc(NC(=O)COCC2CC2)ccc1Br`, -1.51%. For `CS(=O)(=O)NCCCSCc1cccc2cccnc12`, the cytotoxicity at 10 µM was determined as 3.53%. Under `CCN(Cc1ccoc1)C(=O)C1CN(C(=O)OC(C)(C)C)C1` stands -0.743%; under `COCCC1(CNC(=O)NCC2CCCN(C)C2)CCCC1` (configuration not stated), 0.131%; under `CC1CCN(C(=O)CSCc2noc(C(C)C)n2)CC1`, 1.4%.

As to `Cn1ccnc(Sc2ccc(O)cc2)c1=O`, the cytotoxicity at 10 µM amounted to 6.64%. For `CCn1cc(NC(=O)NC2CCCc3c2cnn3CCO)cn1` (configuration not stated) the value was 5.04%; for `Cc1nnc(C(C)NCC2(c3c(F)cccc3F)CCCC2)o1` (configuration not stated), 0.511%; for `O=C1NCCCCC1Sc1nnc(-c2cccnc2)n1C1CC1` (configuration not stated), -3.86%. Under `O=C(NCc1ccc(OCC2CC2)nc1)c1c(F)cccc1F` stands 1.49%; under `CN(CCO)Cc1cc(Cl)ccc1OCC(O)CN1CCCCCC1` (configuration not stated), -5.09%; under `NCc1n[nH]c(=O)n1-c1ccccc1Oc1ccccc1`, -5.04%. For `O=C1CCC2(CCCN(C(=O)c3ccc[nH]3)C2)CN1CCc1c[nH]cn1` (configuration not stated) the value was 0.0773%; for `CCC[C@H]1CN(S(C)(=O)=O)C[C@@H]1NC(=O)Cc1ccc(OC)cc1`, 1.85%.

Take `CN(C)C(C(=O)NCCn1cccc1)c1cccc(F)c1` (configuration not stated): the cytotoxicity at 10 µM is -1.23%. Consider `CN(Cc1cc2cc(F)ccc2[nH]1)C(=O)C1CC(=O)N(C2CC2)C1` (configuration not stated), for which the cytotoxicity at 10 µM was 0.0448%. For `O=C1CCCCCN1Cc1nc(C2(c3ccc(F)cc3)CCOC2)no1` (configuration not stated) the value was 21.1%; for `COCCN1CC(Nc2nc(C(C)C)nc3c2cnn3C)CC1=O` (configuration not stated), -1.52%. For `O=c1n(CC2CCCO2)nc(CC2CCNCC2)n1-c1ccccc1` (configuration not stated), the cytotoxicity at 10 µM was -3.49%. Turning to `CCOCCC(=O)N(C)CC1Cc2ccccc2CN1C` (configuration not stated), the cytotoxicity at 10 µM was -8.77%. With `CCN1CC2(CCN(CC3CCCO3)CC2)OC1=O` (configuration not stated), the cytotoxicity at 10 µM is -4.78%.

For the compound `Cc1cc(N(C)Cc2snnc2C)nc(-c2cccnc2)n1`, the cytotoxicity at 10 µM was found to be 2.43%. As to `Cc1cc(N2CCOC(CN)C2)nc(-c2ccccc2)n1` (configuration not stated), the cytotoxicity at 10 µM is -3.26%.

Consider `COc1cccc(-c2noc(-c3ccc(NCC(C)O)nc3)n2)c1OC` (configuration not stated), for which the cytotoxicity at 10 µM was -5.82%. Under `CCN(CC1CCCN(CCc2cccc(OC)c2)C1)C(=O)CCSC` (configuration not stated) stands 10.5%. Take `Cc1cccc2[nH]c(C3CCN(C(=O)c4cnc(O)cc4O)CC3)nc12`: the cytotoxicity at 10 µM came out at 3.09%. For `Cc1cc(=O)[nH]c(SC(C)C(=O)N2CCC(NS(C)(=O)=O)CC2)n1` (configuration not stated) the value was -10.4%; for `COc1cccc(N2CCN(Cc3ncc[nH]3)CC2=O)c1`, -5.73%; for `Cc1cc(C)nc(CCNC(=O)[C@H]2CNC[C@@H](C(=O)N3CCCC3)C2)n1`, -20.9%. Under `CNC(=O)c1ccc(C2CN(C(=O)COC)CCO2)nc1` (configuration not stated) stands 3.25%; under `CC(=O)NCc1ccc(C(=O)N2CCCC2c2cnn(C)c2)s1` (configuration not stated), -13.6%. Regarding `N#Cc1ccsc1NC(=O)CCN1CCn2c(nnc2C2CC2)C1`, the cytotoxicity at 10 µM is -5.65%. Under `Cc1ccccc1NC1CCN(C(=O)CCc2ccco2)CC1` stands -16.2%; under `O=C(NCC1CCOC1)c1ccc(-c2ccccc2)[nH]c1=O` (configuration not stated), -18.3%. For `CC(NC(=O)NCCCc1n[nH]c(N)c1C#N)c1ccc(F)cc1` (configuration not stated) the value was -13.7%. For `CCc1noc(C(C)N2CCN(C(=O)CN3CCOCC3)CC2)n1` (configuration not stated), the cytotoxicity at 10 µM was -9.17%. For `Cc1nnc(CN(C)C2CCN(Cc3nc4ccccc4n3C)C2)o1` (configuration not stated), the cytotoxicity at 10 µM is -10.1%. On to `Cc1cc(NC(=O)CN2CCCC2c2noc(C)n2)n(C)n1` (configuration not stated), for which the cytotoxicity at 10 µM is -2.3%.

For `NC(=O)C1CCCN(c2ccc(CNC(=O)c3cc[nH]n3)cc2)C1` (configuration not stated), the cytotoxicity at 10 µM was -3.9%. Take `O=C(NCCc1ccccc1)NCC(O)c1cccc(F)c1` (configuration not stated): the cytotoxicity at 10 µM was -7.24%. On to `COc1cccc(CC(=O)N2CCCC(c3nncn3C)C2)c1` (configuration not stated), for which the cytotoxicity at 10 µM was -20.2%. Under `Cc1nc(C(C)(C)C)sc1C(=O)NCCNc1ncccc1C#N` stands -15.8%; under `COc1ccc(C)cc1C(C)NC(=O)Cn1ccc(=O)n(C)c1=O` (configuration not stated), -1.59%. For `CS(=O)(=O)NC1CCCN(C(=O)NCc2ccoc2)C1` (configuration not stated) the value was -14.9%; for `CC(C)n1nc2c(cc1=O)CN(Cc1nnc(C3CC3)o1)CC2`, -18.8%. On to `CC(Cn1cccn1)NCc1csc(-c2cccs2)n1` (configuration not stated), for which the cytotoxicity at 10 µM is -8.85%.

As to `NC(=O)c1ccc(OCC(=O)N2CCCC(n3cccn3)C2)cc1` (configuration not stated), the cytotoxicity at 10 µM is 1.3%. For the compound `c1cncc(N2CCCC3(CCN(CCN4CCCC4)CC3)C2)c1`, the cytotoxicity at 10 µM was -2.95%. With `COCc1cncc2c1CCN(Cc1cnn(C)c1)C2`, the cytotoxicity at 10 µM is -0.287%. Under `COCC1CC2(CCN(C(=O)c3cncc(C)c3)CC2)CO1` (configuration not stated) stands -155%.

`Cc1cccc(CN2C[C@@H]3COC[C@H](NS(C)(=O)=O)[C@@H]3C2)n1`: the cytotoxicity at 10 µM was -2.6%. For the compound `Cc1cccc(N2CCc3ncc(CNc4ccccn4)n3CC2)n1`, the cytotoxicity at 10 µM worked out at 2.19%. Under `Cc1ccc(CN2CCO[C@@H]3C[C@@H](C(=O)NC(C)C)C[C@H]32)o1` stands 6.1%.

With `Cc1ccc(C(=O)N2CCO[C@H]3[C@H](OCCN(C)C)CC[C@@H]32)o1`, the cytotoxicity at 10 µM was -145%.

Regarding `O=C(c1ccco1)N1CCO[C@@H]2CN(c3ccccn3)CC[C@@H]2C1`, the cytotoxicity at 10 µM amounted to 9.43%. For `COc1cc(CNC(C)Cn2ccnc2)cc2c1OCO2` (configuration not stated) the value was 2.67%; for `Cc1cccc(CN2C(=O)CCC23CCN(c2ncc(F)cn2)CC3)n1`, 9.11%. Under `Cn1cc(-c2nc3c(cc2C(=O)O)CCN(C(=O)C2CC2)CC3)cn1` stands 17.9%. Under `CC(C)OC(=O)N1C[C@@H]2CC[C@H]1CN(C(=O)c1ccccn1)C2` stands 0.502%; under `CNC(=O)[C@H]1C[C@H]2CN(C(=O)Nc3ccccc3)C[C@@H]1O2`, 1.91%.
